Reference: ChEMBL document CHEMBL1828552, “Synthesis and studies of novel 2-(4-cyano-3-trifluoromethylphenyl amino)-4-(quinoline-4-yloxy)-6-(piperazinyl/piperidinyl)-s-triazines as potential antimicrobial, antimycobacterial and anticancer agents” (2011)
Values after ≈ are worked out from the molar mass of the structure shown.

Tests used:
Klebsiella pneumoniae [1] = test: Antibacterial activity against 10^5 CFU/mL Klebsiella pneumoniae MTCC 109 after 24 hrs by agar streak dilution method; format: functional; conditions: MTCC 109, 24 h
In short: (§1)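 Agar streak dilution. Stock 100 µg/mL in DMSO; graded amounts were mixed into molten nutrient agar and poured at 4–5 mm depth. Plates carried serial dilutions over […]. About 10⁵ CFU/mL of each bacterium was applied, and plates were incubated at 37 ± 1 °C for 24 h. MIC was read from the dilution series.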

Candida albicans [2] = test: Antifungal activity against 10^5 CFU/mL Candida albicans MTCC 183 after 48 hrs by disc diffusion technique; format: functional
Salmonella typhi [3] = test: Antibacterial activity against 10^5 CFU/mL Salmonella typhi MTCC 733 after 24 hrs by agar streak dilution method; format: functional, Salmonella enterica subsp. enterica serovar Typhi; conditions: Salmonella enterica, MTCC 733, 24 h
Proteus vulgaris [4] = test: Antibacterial activity against 10^5 CFU/mL Proteus vulgaris MTCC 1771 after 24 hrs by agar streak dilution method; format: functional; conditions: MTCC 1771, 24 h; in short: as §1
Staphylococcus aureus [5] = test: Antibacterial activity against 10^5 CFU/mL Staphylococcus aureus MTCC 96 after 24 hrs by agar streak dilution method; format: functional; conditions: MTCC 96, 24 h; in short: as §1
Pseudomonas aeruginosa [6] = test: Antibacterial activity against 10^5 CFU/mL Pseudomonas aeruginosa MTCC 741 after 24 hrs by agar streak dilution method; format: functional; conditions: MTCC 741, 24 h; in short: as §1
Shigella flexneri [7] = test: Antibacterial activity against 10^5 CFU/mL Shigella flexneri MTCC 1457 after 24 hrs by agar streak dilution method; format: functional; conditions: MTCC 1457, 24 h; in short: as §1
Staphylococcus aureus [8] = test: Antibacterial activity against 10^5 CFU/mL Staphylococcus aureus MTCC 96 after 24 hrs by disc diffusion technique; format: functional
In short: (§2)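 Disc diffusion on Mueller–Hinton agar poured 5 mm deep. The surface was swabbed with a 10⁵ CFU/mL […] suspension. Filter-paper discs 6.25 mm in diameter were soaked in compound in DMSO and placed on the agar. Plates were incubated 24 h at 37 ± 1 °C, and the inhibition zone was measured in mm. A DMSO disc served as blank.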

Bacillus cereus [9] = test: Antibacterial activity against 10^5 CFU/mL Bacillus cereus MTCC 619 after 24 hrs by disc diffusion technique; format: functional; in short: as §2
Bacillus cereus [10] = test: Antibacterial activity against 10^5 CFU/mL Bacillus cereus MTCC 619 after 24 hrs by agar streak dilution method; format: functional; conditions: MTCC 619, 24 h; in short: as §1
Aspergillus clavatus [11] = test: Antifungal activity against 10^5 CFU/mL Aspergillus clavatus MTCC 1323 after 48 hrs by disc diffusion technique; format: functional
Klebsiella pneumoniae [12] = test: Antibacterial activity against 10^5 CFU/mL Klebsiella pneumoniae MTCC 109 after 24 hrs by disc diffusion technique; format: functional; in short: as §2
Salmonella typhi [13] = test: Antibacterial activity against 10^5 CFU/mL Salmonella typhi MTCC 733 after 24 hrs by disc diffusion technique; format: functional, Salmonella enterica subsp. enterica serovar Typhi
In short: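 Disc diffusion. Mueller-Hinton agar autoclaved 120 °C 30 min, poured 5 mm deep. Surface swabbed with 10⁵ CFU/mL suspension […]. 6.25 mm filter-paper discs soaked in compound in DMSO; DMSO-only disc as blank. Incubated 37 ± 1 °C, 24 h for bacteria or 48 h for fungi. Ciprofloxacin and ketoconazole discs as reference drugs. Inhibition zone measured in mm.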

Escherichia coli [14] = test: Antibacterial activity against 10^5 CFU/mL Escherichia coli MTCC 739 after 24 hrs by disc diffusion technique; format: functional; in short: as §2
Aspergillus fumigatus [15] = test: Antifungal activity against 10^5 CFU/mL Aspergillus fumigatus MTCC 343 after 48 hrs by disc diffusion technique; format: functional
Aspergillus clavatus [16] = test: Antifungal activity against 10^5 CFU/mL Aspergillus clavatus MTCC 1323 after 48 hrs by agar streak dilution method; format: functional; conditions: MTCC 1323, 48 h
In short: (§3)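 Agar streak dilution for fungi. Stock 100 µg/mL in DMSO; graded amounts were mixed into molten Sabouraud dextrose agar and poured at 4–5 mm depth. Serial dilutions ran over […]. About 10⁵ CFU/mL inoculum was applied, with incubation at 37 ± 1 °C for 48 h. MIC was read from the dilution series.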

Aspergillus niger [17] = test: Antifungal activity against 10^5 CFU/mL Aspergillus niger MTCC 282 after 48 hrs by disc diffusion technique; format: functional
Candida albicans [18] = test: Antifungal activity against 10^5 CFU/mL Candida albicans MTCC 183 after 48 hrs by agar streak dilution method; format: functional; conditions: MTCC 183, 48 h; in short: as §3
Pseudomonas aeruginosa [19] = test: Antibacterial activity against 10^5 CFU/mL Pseudomonas aeruginosa MTCC 741 after 24 hrs by disc diffusion technique; format: functional; in short: as §2
Aspergillus fumigatus [20] = test: Antifungal activity against 10^5 CFU/mL Aspergillus fumigatus MTCC 343 after 48 hrs by agar streak dilution method; format: functional; conditions: MTCC 343, 48 h; in short: as §3
Proteus vulgaris [21] = test: Antibacterial activity against 10^5 CFU/mL Proteus vulgaris MTCC 1771 after 24 hrs by disc diffusion technique; format: functional; in short: as §2
Aspergillus niger [22] = test: Antifungal activity against 10^5 CFU/mL Aspergillus niger MTCC 282 after 48 hrs by agar streak dilution method; format: functional; conditions: MTCC 282, 48 h; in short: as §3
Escherichia coli [23] = test: Antibacterial activity against 10^5 CFU/mL Escherichia coli MTCC 739 after 24 hrs by agar streak dilution method; format: functional; conditions: MTCC 739, 24 h; in short: as §1
Shigella flexneri [24] = test: Antibacterial activity against 10^5 CFU/mL Shigella flexneri MTCC 1457 after 24 hrs by disc diffusion technique; format: functional; in short: as §2
DU-145 = test: Cytotoxicity against […] human DU145 cells after 48 hrs by SRB assay; format: functional; conditions: DU-145, 48 h
In short: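 SRB assay in DU-145 cells grown in RPMI 1640 with 10% FBS and 2 mM L-glutamine. Cells were plated and held 24 h before addition of four 10-fold concentrations. After 48 h, cells were TCA-fixed, stained with 0.4% SRB and read at 540 nm. GI50, TGI and LC50 were derived against time-zero and control wells; each value is the mean of three experiments.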

SMILES | MIC (Klebsiella pneumoniae [1]) | inhibition zone (IZ) (Candida albicans [2]) | MIC (Salmonella typhi [3]) | MIC (Proteus vulgaris [4]) | MIC (Staphylococcus aureus [5]) | MIC (Pseudomonas aeruginosa [6]) | MIC (Shigella flexneri [7]) | inhibition zone (IZ) (Staphylococcus aureus [8]) | inhibition zone (IZ) (Bacillus cereus [9]) | MIC (Bacillus cereus [10]) | inhibition zone (IZ) (Aspergillus clavatus [11]) | inhibition zone (IZ) (Klebsiella pneumoniae [12]) | inhibition zone (IZ) (Salmonella typhi [13]) | inhibition zone (IZ) (Escherichia coli [14]) | inhibition zone (IZ) (Aspergillus fumigatus [15]) | MIC (Aspergillus clavatus [16]) | inhibition zone (IZ) (Aspergillus niger [17]) | MIC (Candida albicans [18]) | GI50 (DU-145) | TGI (DU-145) | also measured
N#Cc1ccc(Nc2nc(Oc3ccnc4ccccc34)nc(N3CCN(c4ccccn4)CC3)n2)cc1C(F)(F)F | 100 µg/mL (≈ 176 µM) | 13 mm | 100 µg/mL (≈ 176 µM) | 100 µg/mL (≈ 176 µM) | 100 µg/mL (≈ 176 µM) | 100 µg/mL (≈ 176 µM) | 100 µg/mL (≈ 176 µM) | 21 mm | 19 mm | 100 µg/mL (≈ 176 µM) | <10 mm | 17 mm | 15 mm | 19 mm | 12 mm | 100 µg/mL (≈ 176 µM) | <10 mm | 100 µg/mL (≈ 176 µM) | 85.9 µM | > 100 µM | inhibition zone (IZ) (Pseudomonas aeruginosa [19]): 16 mm; MIC (Aspergillus fumigatus [20]): 100 µg/mL (≈ 176 µM); inhibition zone (IZ) (Proteus vulgaris [21]): 16 mm; MIC (Aspergillus niger [22]): 100 µg/mL (≈ 176 µM); MIC (Escherichia coli [23]): 100 µg/mL (≈ 176 µM); inhibition zone (IZ) (Shigella flexneri [24]): 16 mm; LC50 (concentration giving 50% net cell kill relative to time zero) (DU-145): > 100 µM
N#Cc1ccc(Nc2nc(Oc3ccnc4ccccc34)nc(N3CCN(C(c4ccccc4)c4ccccc4)CC3)n2)cc1C(F)(F)F | 100 µg/mL (≈ 152 µM) | 15 mm | 100 µg/mL (≈ 152 µM) | 100 µg/mL (≈ 152 µM) | 50 µg/mL (≈ 75.9 µM) | 100 µg/mL (≈ 152 µM) | 100 µg/mL (≈ 152 µM) | 21 mm | 22 mm | 25 µg/mL (≈ 38 µM) | 16 mm | 17 mm | 19 mm | 19 mm | 20 mm | 100 µg/mL (≈ 152 µM) | 14 mm | 100 µg/mL (≈ 152 µM) | > 100 µM | > 100 µM | inhibition zone (IZ) (Pseudomonas aeruginosa [19]): 19 mm; MIC (Aspergillus fumigatus [20]): 100 µg/mL (≈ 152 µM); inhibition zone (IZ) (Proteus vulgaris [21]): 19 mm; MIC (Aspergillus niger [22]): 100 µg/mL (≈ 152 µM); MIC (Escherichia coli [23]): 100 µg/mL (≈ 152 µM); inhibition zone (IZ) (Shigella flexneri [24]): 21 mm; LC50 (concentration giving 50% net cell kill relative to time zero) (DU-145): > 100 µM
CC(=O)N1CCN(c2nc(Nc3ccc(C#N)c(C(F)(F)F)c3)nc(Oc3ccnc4ccccc34)n2)CC1 | 50 µg/mL (≈ 93.5 µM) | 17 mm | 100 µg/mL (≈ 187 µM) | 6.25 µg/mL (≈ 11.7 µM) | 12.5 µg/mL (≈ 23.4 µM) | 12.5 µg/mL (≈ 23.4 µM) | 25 µg/mL (≈ 46.8 µM) | 26 mm | 24 mm | 12.5 µg/mL (≈ 23.4 µM) | 27 mm | 23 mm | 23 mm | 24 mm | 21 mm | 12.5 µg/mL (≈ 23.4 µM) | 21 mm | 100 µg/mL (≈ 187 µM) | 75.1 µM | > 100 µM | inhibition zone (IZ) (Pseudomonas aeruginosa [19]): 24 mm; MIC (Aspergillus fumigatus [20]): 100 µg/mL (≈ 187 µM); inhibition zone (IZ) (Proteus vulgaris [21]): 27 mm; MIC (Aspergillus niger [22]): 100 µg/mL (≈ 187 µM); MIC (Escherichia coli [23]): 12.5 µg/mL (≈ 23.4 µM); inhibition zone (IZ) (Shigella flexneri [24]): 23 mm; LC50 (concentration giving 50% net cell kill relative to time zero) (DU-145): > 100 µM
COc1cccc2c1C(=O)c1c(O)c3c(c(O)c1C2=O)C[C@@](O)(C(=O)CO)C[C@@H]3O[C@H]1C[C@H](N)[C@H](O)[C@H](C)O1 [DOXORUBICIN] | – | – | – | – | – | – | – | – | – | – | – | – | – | – | – | – | – | – | < 0.1 µM | > 100 µM | –
